From ChEMBL document CHEMBL2384952, “Synthesis, antifungal and cytotoxic activities of 2-aryl-3-((piperidin-1-yl)ethyl)thiazolidinones” (Eur J Med Chem, 2013) come the findings set out here.

The subject of series [1] is Vero. The series is described as follows: Cytotoxicity against African green monkey Vero cells at 12.3 ug/mL by neutral red dye uptake assay relative to control. The series is classed as cell-based. The conditions noted are these: chlorocebus sabaeus. Summed up: (§1)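 Vero cells (over 99% viable by trypan blue exclusion) were exposed to serial compound dilutions in E-MEM, with fresh E-MEM as negative control, for 72 h at 37 °C, 5% CO2. Cells were then given 3.3 mg/L neutral red for 2 h, and the dye was extracted with 50% ethanol/1% acetic acid. A540 was read, and viability was calculated as treated/control absorbance × 100.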

The subject of series [2] is Vero. The series can be described thus: Cytotoxicity against African green monkey Vero cells at 25 ug/mL by neutral red dye uptake assay relative to control. The series is classed as cell-based. The conditions noted are these: chlorocebus sabaeus. Summed up: as §1
The test system of series [3] is Vero. The series is described as follows: Cytotoxicity against African green monkey Vero cells at 49 ug/mL by neutral red dye uptake assay relative to control. The series is classed as cell-based. To be noted: chlorocebus sabaeus. Summed up: as §1
Series [4] deals with Vero. The series is described as follows: Cytotoxicity against African green monkey Vero cells at 98 ug/mL by neutral red dye uptake assay relative to control. The conditions noted are these: chlorocebus sabaeus. The series is classed as cell-based. Summed up: as §1
Series [5] deals with Vero. The series is described as follows: Cytotoxicity against African green monkey Vero cells at 197 ug/mL by neutral red dye uptake assay relative to control. The series is classed as cell-based. To be noted: chlorocebus sabaeus. Summed up: as §1
In series [6] the test system is Vero. The series can be described thus: Cytotoxicity against African green monkey Vero cells at 394 ug/mL by neutral red dye uptake assay relative to control. The series is classed as cell-based. To be noted: chlorocebus sabaeus. The procedure, abridged: as §1
For series [7], the system named is Vero. The series can be described thus: Cytotoxicity against African green monkey Vero cells at 787 ug/mL by neutral red dye uptake assay relative to control. The series is classed as cell-based. The conditions noted are these: chlorocebus sabaeus. The procedure, abridged: as §1
Series [8] deals with Vero. The series is described as follows: Cytotoxicity against African green monkey Vero cells at 1575 ug/mL by neutral red dye uptake assay relative to control. The series is classed as cell-based. The conditions noted are these: chlorocebus sabaeus. The procedure, abridged:
as §1

For series [9], the system named is Vero. The series can be described thus: Cytotoxicity against African green monkey Vero cells at 3150 ug/mL by neutral red dye uptake assay relative to control. The series is classed as cell-based. To be noted: chlorocebus sabaeus. Summed up: as §1
Series [10] deals with Candida parapsilosis. The series is described as follows: Antifungal activity against Candida parapsilosis after 48 hrs by CLSI M27A3 broth microdilution method. The series is classed as functional. The conditions noted are these: Lodderomyces parapsilosis. The procedure, abridged: (§2)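 Yeasts were kept on Sabouraud dextrose agar and subcultured at 35 °C for at least 2 days. They were suspended in saline to McFarland 0.5 and diluted in RPMI. Ten successive dilutions were made from a 1.6 mg/mL DMSO stock per CLSI broth microdilution, then incubated at 37 °C for 48 h. Growth was read visually against a growth-control well, and MIC is the lowest concentration inhibiting growth.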

Series [11] has as its system Geotrichum. The series can be described thus: Antifungal activity against Geotrichum species after 48 hrs by CLSI M27A3 broth microdilution method. The series is classed as functional. The procedure, abridged: as §2
A general note: Dilution methods test growth across graded concentrations, often in twofold steps.

For series [12], the system named is Papiliotrema laurentii. The series is described as follows: Antifungal activity against Cryptococcus laurentii after 48 hrs by CLSI M27A3 broth microdilution method. The series is classed as functional. The procedure, abridged:
as §2

Series [13] deals with Rhodotorula. The series can be described thus: Antifungal activity against Rhodotorula species after 48 hrs by CLSI M27A3 broth microdilution method. The series is classed as functional. The procedure, abridged:
as §2

The test system of series [14] is Candida albicans. The series is described as follows: Antifungal activity against Candida albicans after 48 hrs by CLSI M27A3 broth microdilution method. The series is classed as functional. Summed up:
as §2

Series [15] has as its system Trichosporon asahii. The series can be described thus: Antifungal activity against Trichosporon asahii after 48 hrs by CLSI M27A3 broth microdilution method. The series is classed as functional. The procedure, abridged: as §2
Series [16] relates to Meyerozyma guilliermondii. The series can be described thus: Antifungal activity against Candida guilliermondii after 48 hrs by CLSI M27A3 broth microdilution method. The series is classed as functional. Summed up: as §2

Converted amounts (≈) assume the structure as drawn.

In the case of `O=C1CSC(c2ccc([N+](=O)[O-])cc2)N1CCN1CCCCC1` (configuration not stated), the Cell viability is on record as 100% in series [1]; 100% in series [2]; 100% in series [3]; 87% in [4]; 72% in [5]; 66% in series [6]. The Cell viability in series [7] is listed as 21%; in series [8] it was 15%; in series [9], 10%. Further, the minimum fungicidal concentration (MFC) turned out to be 100 µg/mL (≈ 298 µM) in series [10]; 50 µg/mL (≈ 149 µM) in series [11]; 100 µg/mL (≈ 298 µM) in series [12]; 30 µg/mL (≈ 89.4 µM) in series [13]; 62 µg/mL (≈ 185 µM) in [14]; 100 µg/mL (≈ 298 µM) in series [15]. The MFC in series [16] was 100 µg/mL (≈ 298 µM). In addition, the MIC in [10] was 100 µg/mL (≈ 298 µM); in series [11], 50 µg/mL (≈ 149 µM); in [12], 100 µg/mL (≈ 298 µM); in [13] it was 30 µg/mL (≈ 89.4 µM); in [14], 62 µg/mL (≈ 185 µM); in [15] it was 100 µg/mL (≈ 298 µM). The molecule also yielded an MIC in series [16] of 100 µg/mL (≈ 298 µM).

With `COc1ccc(C2SCC(=O)N2CCN2CCCCC2)cc1` (configuration not stated), the Cell viability in series [1] is 100%; in series [2], 100%; in series [3], 100%; in series [4], 89%; in [5], 87%; in series [6], 73%. The Cell viability was found to be 33% in [7], 11% in [8] and 11% in series [9]. Further, the MFC in [10] is 50 µg/mL (≈ 156 µM); in series [11], > 400 µg/mL; in series [12], 100 µg/mL (≈ 312 µM); in [13] it was 33.5 µg/mL (≈ 105 µM); in [14], 75 µg/mL (≈ 234 µM); in series [15], > 400 µg/mL. For the same molecule, the MFC in [16] was found to be 100 µg/mL (≈ 312 µM). Besides, the MIC in series [10] was 50 µg/mL (≈ 156 µM); in series [11] it was > 400 µg/mL; in series [12], 100 µg/mL (≈ 312 µM); in [13] it was 33.5 µg/mL (≈ 105 µM); in series [14] it was 75 µg/mL (≈ 234 µM); in series [15] it was > 400 µg/mL. The same molecule displayed an MIC in series [16] of 100 µg/mL (≈ 312 µM).

As to `O=C1CSC(c2ccccc2[N+](=O)[O-])N1CCN1CCCCC1` (configuration not stated), the Cell viability in [1], in [2], in series [3], in [4], in series [5] and in series [6] was 100% each time. For the same molecule, the Cell viability in series [7] is listed as 100%; in series [8], 24%; in series [9] it was 30%. The minimal fungicidal concentration (MFC) in [10] worked out at 50 µg/mL (≈ 149 µM); in [11], 25 µg/mL (≈ 74.5 µM); in series [12] it was 100 µg/mL (≈ 298 µM); in [13] it was 25 µg/mL (≈ 74.5 µM); in series [14], 55 µg/mL (≈ 164 µM); in series [15], 100 µg/mL (≈ 298 µM). In [16], this molecule showed an MFC of 25 µg/mL (≈ 74.5 µM). Further, the MIC stood at 50 µg/mL (≈ 149 µM) in series [10]; 25 µg/mL (≈ 74.5 µM) in [11]; 100 µg/mL (≈ 298 µM) in series [12]; 25 µg/mL (≈ 74.5 µM) in series [13]; 55 µg/mL (≈ 164 µM) in series [14]; 100 µg/mL (≈ 298 µM) in series [15]. This molecule displayed an MIC in series [16] of 25 µg/mL (≈ 74.5 µM).

As to `O=C1CSC(c2cccc(O)c2)N1CCN1CCCCC1` (configuration not stated), the Cell viability in series [1], in [2], in series [3], in series [4], in series [5] and in series [6] was 100% each time. Moreover, the values for the Cell viability in [7], in series [8] and in series [9] were 60%, 13% and 11%, respectively. Besides, the minimal fungicidal concentration (MFC) in series [10] is 67 µg/mL (≈ 219 µM); in [11] it was > 400 µg/mL; in series [12] it was 100 µg/mL (≈ 326 µM); in series [13], 33.5 µg/mL (≈ 109 µM); in [14], 81 µg/mL (≈ 264 µM); in [15] it was > 400 µg/mL. This molecule also gave an MFC in series [16] of 100 µg/mL (≈ 326 µM). In addition, the MIC in series [10] is 67 µg/mL (≈ 219 µM); in series [11], > 400 µg/mL; in [12], 100 µg/mL (≈ 326 µM); in series [13], 33.5 µg/mL (≈ 109 µM); in series [14], 81 µg/mL (≈ 264 µM); in series [15] it was > 400 µg/mL. The lowest concentration to inhibit growth in series [16] (MIC) was 100 µg/mL (≈ 326 µM).

What is called MFC is the lowest tested concentration that kills the fungus rather than only halting it. By MIC is commonly meant the least concentration at which growth counts as inhibited.
